Results from ChEMBL document CHEMBL3120154, “2-[N-Alkyl(R-phenyl)-aminomethyl]-3-phenyl-7-trifluoromethylquinoxalines as anticancer agents inhibitors of folate enzymes” (Eur J Med Chem, 2014).

Columns and labels:
Format in all cases: functional
SR [1] = assay: Cytotoxicity against human SR cells at 10^-8 M after 48 hrs by SRB assay; conditions: read-out: GI
SR [2] = assay: Cytotoxicity against human SR cells at 10^-7 M after 48 hrs by SRB assay; conditions: read-out: GI
[3] = Cytotoxicity against human UACC257 cells after 48 hrs by SRB assay; conditions: UACC-257, 48 h
BT-549 = assay: Cytotoxicity against human BT549 cells at 10^-8 M after 48 hrs by SRB assay; conditions: BT-549, 48 h, read-out: GI
MDA-MB-435 = assay: Cytotoxicity against human MDA-MB-435 cells at 10^-8 M after 48 hrs by SRB assay; conditions: MDA-MB-435, 48 h, read-out: GI
MCF7 = assay: Cytotoxicity against human MCF7 cells at 10^-8 M after 48 hrs by SRB assay; conditions: MCF7, 48 h, read-out: GI
[4] = Cytotoxicity against human UO31 cells at 10^-8 M after 48 hrs by SRB assay; conditions: UO-31, 48 h, read-out: GI
RXF 393 = assay: Cytotoxicity against human RXF393 cells at 10^-8 M after 48 hrs by SRB assay; conditions: RXF 393, 48 h, read-out: GI
SN12C [5] = assay: Cytotoxicity against human SN12C cells at 10^-8 M after 48 hrs by SRB assay; conditions: read-out: GI
ACHN [6] = assay: Cytotoxicity against human ACHN cells at 10^-8 M after 48 hrs by SRB assay; conditions: read-out: GI
786-0 = assay: Cytotoxicity against human 786-0 cells at 10^-8 M after 48 hrs by SRB assay; conditions: 786-0, 48 h, read-out: GI
[7] = Cytotoxicity against human OVCAR5 cells at 10^-8 M after 48 hrs by SRB assay; conditions: OVCAR-5, 48 h, read-out: GI
[8] = Cytotoxicity against human OVCAR4 cells at 10^-8 M after 48 hrs by SRB assay; conditions: OVCAR-4, 48 h, read-out: GI
IGROV-1 [9] = assay: Cytotoxicity against human IGROV1 cells at 10^-8 M after 48 hrs by SRB assay; conditions: IGROV-1, 48 h, read-out: GI
UACC-62 [10] = assay: Cytotoxicity against human UACC62 cells at 10^-8 M after 48 hrs by SRB assay; conditions: UACC-62, 48 h, read-out: GI
SK-MEL-5 = assay: Cytotoxicity against human SK-MEL-5 cells at 10^-8 M after 48 hrs by SRB assay; conditions: SK-MEL-5, 48 h, read-out: GI
SK-MEL-28 = assay: Cytotoxicity against human SK-MEL-28 cells at 10^-8 M after 48 hrs by SRB assay; conditions: SK-MEL-28, 48 h, read-out: GI
SNB-19 [11] = assay: Cytotoxicity against human SNB19 cells at 10^-8 M after 48 hrs by SRB assay; conditions: SNB-19, 48 h, read-out: GI
NCI-H522 = assay: Cytotoxicity against human NCI-H522 cells at 10^-8 M after 48 hrs by SRB assay; conditions: NCI-H522, 48 h, read-out: GI
NCI-H460 = assay: Cytotoxicity against human NCI-H460 cells at 10^-8 M after 48 hrs by SRB assay; conditions: NCI-H460, 48 h, read-out: GI
NCI-H23 = assay: Cytotoxicity against human NCI-H23 cells at 10^-8 M after 48 hrs by SRB assay; conditions: NCI-H23, 48 h, read-out: GI
NCI-H226 = assay: Cytotoxicity against human NCI-H226 cells at 10^-8 M after 48 hrs by SRB assay; conditions: NCI-H226, 48 h, read-out: GI
HOP-92 = assay: Cytotoxicity against human HOP92 cells at 10^-8 M after 48 hrs by SRB assay; conditions: HOP-92, 48 h, read-out: GI
A549 = assay: Cytotoxicity against human A549 cells at 10^-8 M after 48 hrs by SRB assay; conditions: A549, 48 h, read-out: GI
RPMI-8226 = assay: Cytotoxicity against human RPMI8226 cells at 10^-8 M after 48 hrs by SRB assay; conditions: RPMI-8226, 48 h, read-out: GI
K562 = assay: Cytotoxicity against human K562 cells at 10^-8 M after 48 hrs by SRB assay; conditions: K562, 48 h, read-out: GI
HL-60(TB) = assay: Cytotoxicity against human HL-60(TB) cells at 10^-8 M after 48 hrs by SRB assay; conditions: HL-60, 48 h, read-out: GI
Procedure, shortened: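 NCI 60-human-tumour-cell-line screen run over a 5-log dose range (100, 10, 1, 0.1 and 0.01 µM). Cells were exposed to drug for 48 h. Growth was estimated by sulforhodamine B protein staining. Values are percent growth inhibition at each concentration, relative to untreated control cells.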

[12] = Cytotoxicity against human Hs578T cells at 10^-7 M after 48 hrs by SRB assay; conditions: Hs-578T, read-out: GI
PC-3 = assay: Cytotoxicity against human PC3 cells at 10^-7 M after 48 hrs by SRB assay; conditions: PC-3, 48 h, read-out: GI
SN12C [13] = assay: Cytotoxicity against human SN12C cells at 10^-7 M after 48 hrs by SRB assay; conditions: read-out: GI
ACHN [14] = assay: Cytotoxicity against human ACHN cells at 10^-7 M after 48 hrs by SRB assay; conditions: read-out: GI
[15] = Cytotoxicity against human OVCAR4 cells at 10^-7 M after 48 hrs by SRB assay; conditions: OVCAR-4, 48 h, read-out: GI
UACC-62 [16] = assay: Cytotoxicity against human UACC62 cells at 10^-7 M after 48 hrs by SRB assay; conditions: UACC-62, 48 h, read-out: GI
IGROV-1 [17] = assay: Cytotoxicity against human IGROV1 cells at 10^-7 M after 48 hrs by SRB assay; conditions: IGROV-1, 48 h, read-out: GI
SK-MEL-2 = assay: Cytotoxicity against human SK-MEL-2 cells at 10^-7 M after 48 hrs by SRB assay; conditions: SK-MEL-2, 48 h, read-out: GI
U-251 = assay: Cytotoxicity against human U251 cells at 10^-7 M after 48 hrs by SRB assay; conditions: U-251, 48 h, read-out: GI
SNB-19 [18] = assay: Cytotoxicity against human SNB19 cells at 10^-7 M after 48 hrs by SRB assay; conditions: SNB-19, 48 h, read-out: GI
HCT-116 = assay: Cytotoxicity against human HCT116 cells at 10^-7 M after 48 hrs by SRB assay; conditions: HCT-116, 48 h, read-out: GI
HCT-15 = assay: Cytotoxicity against human HCT15 cells at 10^-7 M after 48 hrs by SRB assay; conditions: HCT-15, 48 h, read-out: GI
NCI-H322M = assay: Cytotoxicity against human NCI-H322M cells at 10^-7 M after 48 hrs by SRB assay; conditions: read-out: GI
MOLT-4 = assay: Cytotoxicity against human MOLT4 cells at 10^-7 M after 48 hrs by SRB assay; conditions: MOLT-4, 48 h, read-out: GI
CCRF-CEM = assay: Cytotoxicity against human CCRF-CEM cells at 10^-7 M after 48 hrs by SRB assay; conditions: read-out: GI

CCN(Cc1nc2cc(C(F)(F)F)ccc2nc1-c1ccccc1)c1ccc(OC)c(OC)c1
inhibition of growth at 0.01 µM (SR [1]): < 40% | inhibition of growth at 0.1 µM (SR [2]): < 40% | GI50 [3]: 25.1 nM | inhibition of growth at 0.01 µM (BT-549): < 40% | inhibition of growth at 0.01 µM (MDA-MB-435): < 40% | inhibition of growth at 0.01 µM (MCF7): < 40% | inhibition of growth at 0.01 µM [4]: < 40% | inhibition of growth at 0.01 µM (RXF 393): 22% | inhibition of growth at 0.01 µM (SN12C [5]): < 40% | inhibition of growth at 0.01 µM (ACHN [6]): < 40% | inhibition of growth at 0.01 µM (786-0): < 40% | inhibition of growth at 0.01 µM [7]: < 40% | inhibition of growth at 0.01 µM [8]: < 40% | inhibition of growth at 0.01 µM (IGROV-1 [9]): < 40% | inhibition of growth at 0.01 µM (UACC-62 [10]): < 40% | inhibition of growth at 0.01 µM (SK-MEL-5): < 40% | inhibition of growth at 0.01 µM (SK-MEL-28): < 40% | inhibition of growth at 0.01 µM (SNB-19 [11]): < 40% | inhibition of growth at 0.01 µM (NCI-H522): < 40% | inhibition of growth at 0.01 µM (NCI-H460): < 40% | inhibition of growth at 0.01 µM (NCI-H23): < 40% | inhibition of growth at 0.01 µM (NCI-H226): < 40% | inhibition of growth at 0.01 µM (HOP-92): < 40% | inhibition of growth at 0.01 µM (A549): 19% | inhibition of growth at 0.01 µM (RPMI-8226): < 40% | inhibition of growth at 0.01 µM (K562): < 40% | inhibition of growth at 0.01 µM (HL-60(TB)): < 40% | inhibition of growth at 0.1 µM [12]: < 40% | inhibition of growth at 0.1 µM (PC-3): < 40% | inhibition of growth at 0.1 µM (SN12C [13]): < 40% | inhibition of growth at 0.1 µM (ACHN [14]): < 40% | inhibition of growth at 0.1 µM [15]: < 40% | inhibition of growth at 0.1 µM (UACC-62 [16]): < 40% | inhibition of growth at 0.1 µM (IGROV-1 [17]): < 40% | inhibition of growth at 0.1 µM (SK-MEL-2): < 40% | inhibition of growth at 0.1 µM (U-251): < 40% | inhibition of growth at 0.1 µM (SNB-19 [18]): < 40% | inhibition of growth at 0.1 µM (HCT-116): < 40% | inhibition of growth at 0.1 µM (HCT-15): < 40% | inhibition of growth at 0.1 µM (NCI-H322M): < 40% | inhibition of growth at 0.1 µM (MOLT-4): < 40% | inhibition of growth at 0.1 µM (CCRF-CEM): < 40%
